Screening results as filed in PubChem BioAssay.
The sample as a whole holds a higher share of hits than the screen did.
E-sel inducer: E-selectin induction in HUVECs, primary screen, imaging, HUVEC, immunofluorescence imaging, single point; normalized: neutral wells 0, TNF-alpha wells 100; activation, % at 7.58 µM; 260,000 tested, 0.37% active;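 active means mean E-selectin-positive cell signal at least 10% of the positive control, reached in at least 60% of replicates, without over 20% cell loss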
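Assay system: HUVEC, human umbilical vein endothelial cells / Amount: 3,000 HUVEC/well / Controls: TNF-alpha positive control, DMSO neutral control / Compound dosing: single concentration / Medium: EGM-2 over gelatin coat / Evaluation: percent E-selectin-positive cells / Signal: immunofluorescence imaging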
A number is an active result; – = inactive.

SMILES | E-sel inducer
CCOc1cc(N2CCOCC2)c(OCC)cc1NC(=O)c1ccc(NC(C)=O)cc1 | –
C[C@@H]1CN([C@H](C)CO)C(=O)c2cc(NC(=O)Cc3cn(C)c4ccccc34)ccc2O[C@H]1CN(C)Cc1ccc2c(c1)OCO2 | –
CCOc1ccc(/C=N/Nc2ccccn2)cc1 | 30.9
Cc1ccc(S(=O)(=O)Nc2ccc3c(c2)CC(=O)N([C@H](C)CO)C[C@@H](C)[C@@H](CN(C)Cc2ccc(Oc4ccccc4)cc2)O3)cc1 | –
CC(C)NC(=O)N(C)C[C@@H]1Oc2c(NC(=O)C3CCOCC3)cccc2C(=O)N([C@@H](C)CO)C[C@@H]1C | –
CC(=O)N(C)C[C@@H]1Oc2cc(C#Cc3ccccn3)ccc2S(=O)(=O)N([C@H](C)CO)C[C@@H]1C | 70.4
COc1ccc(S(=O)(=O)N[C@@H]2CC[C@@H](CCn3cc(C(C)C)nn3)O[C@H]2CO)cc1 | –
C[C@H]1CN([C@@H](C)CO)C(=O)c2cc(NC(=O)Nc3ccc(C(F)(F)F)cc3)ccc2O[C@@H]1CN(C)S(=O)(=O)c1ccccc1 | 132.6
O=C(NC1CCCCC1)C(c1ccccc1)N(C(=O)c1csnn1)C1CCCC1 (configuration not stated) | –
C[C@@H]1CN([C@H](C)CO)C(=O)c2cc(NC(=O)Cn3cnnn3)ccc2O[C@H]1CN(C)Cc1ccc2c(c1)OCO2 | –
CC(C)NC(=O)Nc1cccc2c1O[C@H](CN(C)Cc1ccc(Cl)c(Cl)c1)[C@H](C)CN([C@H](C)CO)C2=O | –
C[C@@H]1CCCCO[C@H](CN(C)Cc2ccc(C(=O)O)cc2)[C@H](C)CN([C@@H](C)CO)C(=O)c2cc(NC(=O)Cc3ccccc3)ccc2O1 | –
NNC(=O)c1csc(COc2cc(Cl)cc(Cl)c2)n1 | –
CC(C)(C)S(=O)(=O)c1cnc(-c2ccccn2)nc1N | –
CCCNC(=O)N(C)C[C@H]1Oc2ncc(C#CC3(O)CCCC3)cc2C(=O)N([C@@H](C)CO)C[C@H]1C | –
CC(C)(C)S(=O)N1Cc2cc(C(=O)Nc3ccc(-c4ccccc4)cc3)nc(-c3cccc(-c4cccc(F)c4)c3)c2[C@@H]1CCO (some centres not stated) | 29
